Among the data in ChEMBL document CHEMBL1132248, “2,4-Diphenyl furan diamidines as novel anti-Pneumocystis carinii pneumonia agents” (J Med Chem, 1999) are ΔTm, Toxicity and Control values, retold here.

Molecules are shown by their SMILES. Where “and” joins values, the source holds several entries; their conditions need not be identical. Equal values may be shown once.

Series [1] is described as follows: The compound was tested for the increase in thermal melting of d(CGCGAATTCGCG)2.
In series [2] the test system is Nucleic Acid.
Series [3] relates to Rattus norvegicus. Put plainly: Toxicity in immunosuppressed rat after administration of 10 uM/Kg/d. Format: organism-based. Particulars: in vivo. The gist of the method: (§1)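 Immunosuppressed rats with Pneumocystis carinii pneumonia; compounds given intravenously at the daily dose named in each line. Toxicity scored on a five-level scale from 0 to 5+; the paper calls the scores anecdotal rather than definitive. The same study scored lung cysts per gram against pooled saline controls (n = 46).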

The test system of series [4] is Rattus norvegicus. Put plainly: Percentage control of Pneumocystis carinii pneumonia in immunosuppressed rat at 10 uM/Kg/d administered intravenously. Format: functional. The gist of the method:
(§2)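 Immunosuppressed rats with Pneumocystis carinii pneumonia were given test agent intravenously. The read-out was cysts per g of lung tissue, expressed as percent of pooled saline-treated controls (n = 46). Values below 1% of control fall within experimental error.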

Series [5] deals with Rattus norvegicus. Put plainly: Percentage control of Pneumocystis carinii pneumonia in immunosuppressed rat at 10 uM/Kg/d administered intravenously. Format: functional. The gist of the method:
as §2

Series [6] has as its system Rattus norvegicus. The series is described as follows: Toxicity in immunosuppressed rat after administration of 10 uM/Kg/d. Format: organism-based. To be noted: in vivo. The gist of the method:
as §1

For series [7], the system named is Nucleic Acid. The source holds these as a separate data set.
The test system of series [8] is Rattus norvegicus. Put plainly: Percentage control of Pneumocystis carinii pneumonia in immunosuppressed rat at 22 uM/Kg/d administered intravenously. The class given is functional. The gist of the method:
as §2

Series [9] concerns Rattus norvegicus. Put plainly: Toxicity in immunosuppressed rat after administration of 1 uM/Kg/d. Format: organism-based. Particulars: in vivo. The gist of the method: as §1
Series [10] relates to Rattus norvegicus. The series is described as follows: Percentage control of Pneumocystis carinii pneumonia in immunosuppressed rat at 1 uM/Kg/d administered intravenously. Format: functional. The gist of the method: as §2
Series [11] has as its system Rattus norvegicus. Put plainly: Percentage control of Pneumocystis carinii pneumonia in immunosuppressed rat at 5 uM/Kg/d administered intravenously. The class given is functional. The gist of the method: as §2
Series [12] concerns Rattus norvegicus. The series is described as follows: Percentage control of Pneumocystis carinii pneumonia in immunosuppressed rat at 0.25 uM/Kg/d administered intravenously. Format: functional. The gist of the method: as §2
Series [13] has as its system Rattus norvegicus. Put plainly: Toxicity in immunosuppressed rat after administration of 0.2 5 uM/Kg/d. Format: organism-based. To be noted: in vivo. The gist of the method: as §1
The subject of series [14] is Rattus norvegicus. Put plainly: Percentage control of Pneumocystis carinii pneumonia in immunosuppressed rat at 20 uM/Kg/d administered intravenously. Format: functional. The gist of the method: as §2
Series [15] relates to Rattus norvegicus. Put plainly: Toxicity in immunosuppressed rat after administration of 5 uM/Kg/d. The class given is organism-based. To be noted: in vivo. The gist of the method: as §1
Series [16] deals with Rattus norvegicus. The series is described as follows: Toxicity in immunosuppressed rat after administration of 1 uM/kg/day. The class given is organism-based. To be noted: in vivo. The gist of the method: as §1

For `CC(C)C/N=C(/N)c1ccc(-c2coc(-c3ccc(/C(N)=N\CC(C)C)cc3)c2)cc1`, the results for the ΔTm (in series [1]; in the series with Nucleic Acid [2]) were 9.3 and 20.4, respectively.
Turning to `Cc1oc(-c2ccc(/C(N)=N\C(C)C)cc2)c(C)c1-c1ccc(/C(N)=N\C(C)C)cc1.Cl.Cl`, the Toxicity in the series on Rattus norvegicus [3] was found to be 0. In addition, the values for the ΔTm (in series [1]; in the series with Nucleic Acid [2]) were 5.4 and 12.5, respectively. The Control with Rattus norvegicus [4] is given as 24.43%.
As to `Cl.Cl.N=C(NC1CC1)c1ccc(-c2coc(-c3ccc(C(=N)NC4CC4)cc3)c2)cc1`, the Control in the series on Rattus norvegicus [5] was found to be 0.01%. The same molecule showed a Toxicity in the series with Rattus norvegicus [3] of 0. The ΔTm was found to be 10.9 in series [1] and 23.2 in the series with Nucleic Acid [2].
`Cl.Cl.N=C(N)c1ccc(-c2coc(-c3ccc(C(=N)N)cc3)c2)cc1`: the figures for the ΔTm (in series [1]; with Nucleic Acid [2]) were 9.1 and 19, respectively. In the series on Rattus norvegicus [6], this molecule gave a Toxicity of 0. In the series with Rattus norvegicus [4], this molecule displayed a Control of 0.3%.
Turning to `c1cc(-c2coc(-c3ccc(C4=NCCN4)cc3)c2)ccc1C1=NCCN1`, the ΔTm in series [1] was 7.2; with Nucleic Acid [2], 16.8.
Regarding `Cc1oc(-c2ccc(C(=N)N)cc2)c(C)c1-c1ccc(C(=N)N)cc1.Cl.Cl`, the values for the ΔTm (in [1]; in the series on Nucleic Acid [2]) were 6.5 and 17, respectively. This molecule also registered a Control in the series on Rattus norvegicus [4] of 0.89%.
For the molecule `N=C(N)c1ccc(OCCCCCOc2ccc(C(=N)N)cc2)cc1` [PENTAMIDINE], the values for the ΔTm (with Nucleic Acid [7]; in series [1]) were 12.6 and 4.8, respectively. The molecule further came in with a Control in the series on Rattus norvegicus [8] of 2.3%.
Take `Cl.Cl.N=C(NC1CCCC1)c1ccc(-c2coc(-c3ccc(C(=N)NC4CCCC4)cc3)c2)cc1`: the Toxicity with Rattus norvegicus [9] and with Rattus norvegicus [3] was 0 each time. Further, the ΔTm came out at 13.6 in [1] and 20.4 with Nucleic Acid [2]. For the same molecule, the Control with Rattus norvegicus [4] is on record as 0.16%; in the series on Rattus norvegicus [10], 1.79%.
Turning to `CC(C)/N=C(/N)c1ccc(-c2coc(-c3ccc(/C(N)=N\C(C)C)cc3)c2)cc1.Cl.Cl`, the Control in the series on Rattus norvegicus [11] is 0.08%; with Rattus norvegicus [12] it was 110.5%; in the series on Rattus norvegicus [14], 0%; in the series on Rattus norvegicus [4], 0.04% and 0.08%. Also, the Toxicity in the series on Rattus norvegicus [13], in the series with Rattus norvegicus [6], in the series on Rattus norvegicus [15] and in the series with Rattus norvegicus [16] was 0 each time. Moreover, the ΔTm in series [1] was 10.9; in the series on Nucleic Acid [2], 17.6.
